A selection: hits, their analogues and other compounds. The true share with any hit is near 2.3%.
CR mimetic SO: caloric restriction mimetics inhibiting age-related superoxide in yeast. S. cerevisiae aged cells, superoxide DHE fluorescence; stronger effect = lower value. superoxide response (% of plate mean), % at 10 µM. hit rate 0.18% among 330,000. AID 2690;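 active = superoxide response under a set limit, about three screen SD below normal, cut at about 65% in these data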;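 note: yeast aged for seven days with compound at 30 °C before DHE staining; 100% = average MFI of all compound-treated wells on the plate with controls excluded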
TRPC4 block: inhibitors of mouse TRPC4 channel | Q9QUQ5 | HEK293 TRPC4beta/mu-opioid, DAMGO-evoked Fluo4 calcium flux; stronger effect = lower value | B-score at 10 µM | hit rate 0.39% among 300,000 | AID 2247;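 active = B-score over 3 SD under the library average, no early fluorescence shift, positive overall ratio signal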
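Assay system – HEK293 line stably carrying TRPC4beta and mu-opioid receptor · Doses – single dose · Detection – Fluo4 calcium-dye fluorescence, kinetic read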
TRPC6 inh: blocks the mouse TRPC6 cation channel. Q61143. HEK293-TRPC6, membrane potential dye, ACh-evoked depolarization; stronger effect = lower value. B-score at 10 µM. hit rate 1.1% among 310,000;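 active = B-score under library mean minus 3 SD, initial fluorescence not abnormally high, positive integrated signal ratio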;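 note: B-score derived from integrated fluorescence ratio over the kinetic read; more negative B-score means stronger inhibition of depolarization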
Target sequence (Q61143 whole entry, looked up): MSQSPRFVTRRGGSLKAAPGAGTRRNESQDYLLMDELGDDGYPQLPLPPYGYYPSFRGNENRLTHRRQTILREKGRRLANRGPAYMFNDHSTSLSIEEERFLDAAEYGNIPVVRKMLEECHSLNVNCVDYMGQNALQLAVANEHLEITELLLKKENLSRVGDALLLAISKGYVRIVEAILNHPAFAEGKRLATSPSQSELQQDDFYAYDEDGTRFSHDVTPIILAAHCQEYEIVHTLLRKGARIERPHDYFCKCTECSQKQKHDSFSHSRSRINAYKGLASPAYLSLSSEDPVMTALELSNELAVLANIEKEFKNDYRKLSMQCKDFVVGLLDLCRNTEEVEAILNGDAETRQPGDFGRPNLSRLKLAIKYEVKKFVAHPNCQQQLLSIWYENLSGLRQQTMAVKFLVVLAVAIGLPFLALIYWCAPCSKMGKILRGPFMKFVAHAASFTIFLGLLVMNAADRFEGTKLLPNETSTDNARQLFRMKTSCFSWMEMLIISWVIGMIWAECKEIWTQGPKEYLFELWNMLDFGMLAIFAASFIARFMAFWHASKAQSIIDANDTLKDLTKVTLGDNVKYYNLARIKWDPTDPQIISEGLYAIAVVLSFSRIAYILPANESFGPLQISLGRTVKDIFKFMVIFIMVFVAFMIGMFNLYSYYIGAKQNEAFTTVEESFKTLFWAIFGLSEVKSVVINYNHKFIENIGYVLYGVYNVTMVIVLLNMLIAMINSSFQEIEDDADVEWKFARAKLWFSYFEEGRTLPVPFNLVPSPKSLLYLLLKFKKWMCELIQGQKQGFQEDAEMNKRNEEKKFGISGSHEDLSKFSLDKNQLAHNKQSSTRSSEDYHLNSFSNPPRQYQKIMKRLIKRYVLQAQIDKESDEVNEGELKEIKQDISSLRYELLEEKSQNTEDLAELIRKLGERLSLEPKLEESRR
TRPC4 agonist: opens the mouse TRPC4 cation channel | Q9QUQ5 | B-score at 10 µM | hit rate 0.49% among 310,000 | HEK293 TRPC4beta/mu-opioid, Fluo4 calcium fluorescence; stronger effect = higher value;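 active = B-score above 5 SD of library B-scores, and initial fluorescence ratio not above library mean plus 5 SD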;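 note: positive B-score marks a calcium rise read as TRPC4 activation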
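System – HEK293 cells stably co-expressing mouse TRPC4beta and mu-opioid receptor · Signal – Fluo4 calcium-sensitive dye fluorescence, kinetic, 1 Hz baseline · Benchmarks – buffer (low) and maximal DAMGO (high) · Read-out – B score of integrated fluorescence ratio per well · Incubation – dye loading 45 min room temperature, 110 s kinetic read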
TRPC4 potent: allosteric potentiators of mouse TRPC4 channel; Q9QUQ5; HEK293 TRPC4beta/mu-opioid, DAMGO EC20, Fluo-4 Ca2+ flux; stronger effect = higher value; B-score at 10 µM; hit rate 0.42% among 310,000; AID 2227;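 active = B-score of calcium response area above 5 SD of library B-scores, with initial fluorescence ratio within 5 SD of library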;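 note: B-score of integrated fluorescence ratio over time as area under calcium response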
TRPC6 activator: activates the mouse TRPC6 cation channel | Q61143 | HEK293-TRPC6 membrane potential dye fluorescence; stronger effect = higher value | B-score at 10 µM | hit rate 0.13% among 310,000 | AID 2550;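 active = B-score of the integrated fluorescence ratio above library mean plus 3 SD, and starting fluorescence ratio within library mean plus 5 SD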;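 note: higher score means more depolarization so channel activation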
Starred values were filed as active, the others as inactive; i = inactive; . = not tested or not shown.

SMILES	CR mimetic SO	TRPC4 block	TRPC6 inh	TRPC4 agonist	TRPC4 potent	TRPC6 activator
Cc1ccccc1-n1c(=O)c2c(n3cnnc13)-c1ccccc1CC21CCCCC1	101	i	i	i	16*	i
Cn1c(=O)c(=O)n(C)c2cc(S(=O)(=O)NCCOc3ccccc3)ccc21	84	i	i	i	i	i
C=CCOc1ccc(CNC(C)(C)CO)cc1OCC	95	i	i	i	i	i
CCn1c(N2CCN(C(=O)NC3CCCCC3)CC2)nc2ccccc21	95	i	i	46*	i	i
Cc1cc2oc(C(=O)N(Cc3ccccc3)C3CCS(=O)(=O)C3)cc(=O)c2cc1Cl (centres undefined)	107	i	i	i	23*	i
CCOC(=O)c1ccc(NC(=S)N2CCSC2c2ccc(Cl)cc2)cc1 (centres undefined)	115	i	i	i	20*	i
Cc1cccc(NC(=O)CS(=O)(=O)Cc2ccccc2)n1	99	i	i	53*	i	i
Cc1cccc(OCCC(=O)NCC(c2ccccc2)N(C)C)c1 (centres undefined)	100	i	i	103*	i	i
Cc1cc(C)c2c(=O)n(CC(=O)Nc3cccc(Cl)c3C)sc2n1	96	i	i	i	16*	i
CC(C)(C)c1ccc(-c2nnc3sc(-c4ccccn4)nn23)cc1	118	i	i	i	85*	i
COc1ccc(C(=O)N2CCn3c(C)ccc3C2C)cc1 (centres undefined)	101	i	i	i	i	i
CCOc1ccc(NC(=O)CN(c2cccc(C(F)(F)F)c2)S(C)(=O)=O)cc1	96	i	i	i	i	i
CO/N=C/c1ccc(N2CCN(C(=O)c3ccc(F)cc3)CC2)c([N+](=O)[O-])c1	107	i	i	i	i	i
COc1ccc(C(=O)OCC(=O)Nc2ccc3c(c2)OCCO3)c(OC)c1	82	.	.	.	.	.
COCCCn1c(=N)c(C(=O)NCC2CCCO2)cc2c(=O)n3ccccc3nc21 (centres undefined)	113	i	i	i	i	i
COc1c(C)cc(C(=O)C2CCCN(Cc3cccc4nccnc34)C2)cc1C (centres undefined)	81	i	i	110*	i	i
CCOc1ccc(NC(=O)N(CCN2CCOCC2)Cc2ccc3c(c2)CCCN3CC)cc1	101	i	i	i	i	i
CCOC(=O)C1(CCc2ccccc2)CCN(Cc2ccc(OC)cc2)CC1	71	i	i	119*	i	i
O=C(COc1ccc(F)c(Cl)c1)c1ccc[nH]1	87	i	i	i	i	i
Clc1ccc(OCc2nn3c(C4CCCCC4)nnc3s2)cc1	128	i	i	i	13*	i
COc1ccc(CCn2c(=N)c(C(=O)NC3CCCCC3)cc3c(=O)n4ccccc4nc32)cc1	97	i	i	i	i	i
Cn1c(=O)c2c(nc(SCc3cccnc3)n2Cc2ccc(F)cc2)n(C)c1=O	111	-5*	i	i	i	i
CC(=O)c1ccc(N2CCN(C(=O)C(=O)c3c(C)[nH]c4ccccc34)CC2)cc1	106	i	i	i	10*	i
O=C(Nc1ccc(Cc2ccncc2)cc1)C1CCC(N2C(=O)C3CCCCC3C2=O)CC1 (centres undefined)	132	i	i	i	i	i
O=C(NC1CCN(Cc2ccccc2)CC1)C12CC3CC(CC(C3)C1)C2	101	i	i	123*	i	i
SMILES	CR mimetic SO	TRPC4 block	TRPC6 inh	TRPC4 agonist	TRPC4 potent	TRPC6 activator
NC(=O)CN1C(=O)C2C3c4ccccc4C(c4ccccc43)C2C1=O (centres undefined)	97	i	i	i	i	i
Cc1ccc(Nc2nc3ccccc3[nH]2)nc1	94	i	i	108*	i	i
O=C(CCC(=O)c1ccccc1)NCCc1c[nH]c2ccccc12	91	i	i	i	i	i
O=C(NNC(=S)Nc1cccc(Cl)c1)c1ccccc1OC(F)F	103	i	i	i	i	i
CC(=O)N1CCCc2cc(S(=O)(=O)N3CCN(C4CCCCC4)CC3)ccc21	91	i	i	57*	i	i
CC(C)CC(C(=O)O)N1C(=O)[C@@H]2[C@H](C1=O)[C@@H]1C[C@H]2C(Br)C1Br (some centres undefined)	91	i	i	i	i	i
CCN(C(=O)c1c(-c2ccccc2Cl)noc1C)C1CCCCC1	104	-6*	i	i	i	i
Cn1c(N)c(Br)c(-c2ccc(F)cc2)c(C#N)c1=O	103	-5*	i	i	i	i
Cc1ccc(SCc2nc(-c3cccnc3)no2)cc1	100	i	i	i	i	i
COC(=O)c1cc(C(=O)OCC(=O)Nc2ccc(N3CCOCC3)cc2)cc([N+](=O)[O-])c1	96	.	.	.	.	.
Cc1c(C(=O)N(Cc2ccccc2)C2CCS(=O)(=O)C2)oc2ccccc12 (centres undefined)	109	i	i	i	i	i
CCCCc1nnc(NC(=O)c2ccccc2OCc2c(C)noc2C)s1	94	i	i	i	i	i
Fc1ccc(-n2cc(-c3ccccc3)c3c(N4CCOCC4)ncnc32)cc1	109	i	i	i	15*	i
Clc1ccc(OCCCNCc2ccccc2)c2ccccc12	90	i	i	56*	i	i
Nc1cc([N+](=O)[O-])ccc1Nc1ccc(O)cc1	63*	i	i	i	i	i
COc1ccc(CN2CCN(CC(O)Cn3c4ccccc4c4ccccc43)CC2)cc1 (centres undefined)	110	i	i	79*	i	i
Cc1ccc(S(=O)(=O)Nc2cccc(C(=O)NCC(c3ccco3)N3CCCCC3)c2)cc1F (centres undefined)	97	-9*	i	i	i	i
COc1ccc(C)cc1Nc1n[n+](-c2ccccc2)c(-c2c(Cl)cccc2Cl)s1	90	i	-5.4*	67*	i	i
